By IC50 is commonly meant the point on the concentration scale where inhibition reaches its midpoint. High values mean lower potency, low ones higher potency.

This note sets out measurements from ChEMBL document CHEMBL1125301, “1-(2-Aminoethyl)-3-methyl-8,9-dihydropyrano[3,2-e]indole: a rotationally restricted phenolic analog of the neurotransmitter serotonin and agonist selective for serotonin (5-HT2-type) receptors” (J Med Chem, 1992).

For test [1], the target named is T1, Serotonin 2 (5-HT2) receptor (Rattus norvegicus, UniProt P30994+P08909+P14842). Put plainly: Compound was evaluated for binding affinity towards 5-hydroxytryptamine 2 receptor in rat anterior cortex using [3H]ketanserin as radioligand. The essentials: (§1)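 Competition binding against the named radioligand on the native tissue membranes shown, radioligand at roughly its K_D for the binding system; procedures otherwise follow earlier published methods.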

In test [2] the target is T1, Serotonin 2 (5-HT2) receptor. Put plainly: Compound was evaluated for binding affinity towards 5-hydroxytryptamine 2 receptor in rat anterior cortex using [125I]DOI as radioligand. The gist of the method: as §1
Test [3] addresses T2, 5-hydroxytryptamine receptor 1A (Rattus norvegicus, UniProt P19327).
T2 sequence (P19327 whole entry): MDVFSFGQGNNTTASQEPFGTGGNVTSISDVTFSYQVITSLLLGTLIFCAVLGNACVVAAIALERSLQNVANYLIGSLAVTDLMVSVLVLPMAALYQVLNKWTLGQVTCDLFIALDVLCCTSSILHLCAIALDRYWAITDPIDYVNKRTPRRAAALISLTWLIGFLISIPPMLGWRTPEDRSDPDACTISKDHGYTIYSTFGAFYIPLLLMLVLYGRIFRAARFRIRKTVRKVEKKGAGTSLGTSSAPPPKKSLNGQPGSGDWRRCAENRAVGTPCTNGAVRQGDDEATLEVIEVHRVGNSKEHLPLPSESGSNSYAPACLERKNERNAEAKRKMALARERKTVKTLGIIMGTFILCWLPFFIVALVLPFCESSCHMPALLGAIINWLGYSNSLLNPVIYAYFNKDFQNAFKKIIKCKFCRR
As to the kind of experiment: Compound was evaluated for binding affinity towards 5-hydroxytryptamine 1A receptor in rat cortex using [3H]-8-OH-DPAT as radioligand. The essentials:
as §1

Turning to `Cn1cc(CCN)c2c3c(ccc21)OCCC3`, the values for the IC50 in test [1] and in test [2] were 800 nM and 14 nM, respectively.
`NCCc1c[nH]c2ccc3c(c12)CCCO3`: the values for the IC50 in test [3], in test [1] and in test [2] were 610 nM, 2200 nM and 14 nM, respectively.
In the same order, the values of `CN(C)CCc1cn(C)c2ccc3c(c12)CCCO3` are 5400 nM, 1000 nM and 81 nM.
In the same order, the values of `CN(C)CCc1c[nH]c2cc3c(cc12)OCCC3` are 1200 nM, 5900 nM and 920 nM.
In test [3], `COc1ccc2[nH]cc(CCN(C)C)c2c1` [MEBUFOTENIN] returned an IC50 of 11 nM.
